From the EternaBench riboswitch data

System: MS2 coat protein
Experiment: apparent Kd, MS2 coat protein; higher = weaker binding; RNA-MaP array
How it was run: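 Designs measured on fewer than 10 clusters were excluded from the data. The rest were RNAs transcribed from sequenced DNA templates on an Illumina sequencing chip and incubated at room temperature, with or without input ligand, with fluorescently labeled MS2 coat protein at 1.5 nM to 3 μM for 0.8–1.5 h at the lowest to 10–20 min at the highest concentrations. Apparent Kd is the median of the per-cluster binding-curve fits.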

[1] = designed as: ON switch for flavin mononucleotide, no ligand
[2] = ligand present: flavin mononucleotide, designed as: ON switch for flavin mononucleotide
[3] = designed as: OFF switch for flavin mononucleotide, no ligand
[4] = ligand present: flavin mononucleotide, designed as: OFF switch for flavin mononucleotide
[5] = designed as: ON switch for tryptophan, no ligand
[6] = ligand present: tryptophan, designed as: ON switch for tryptophan

| Sequence | apparent Kd [3] | apparent Kd [4] | further results |
| --- | --- | --- | --- |
| CUUGGCGCUCAGAAGGCCGUCCAUGCACGCGCUAGGACAUGAGGAUCACCCAUGUAUCUAUGGACGGAGGAUAUGAUUCUCUCG | – | – | apparent Kd [1]: 20.4 nM; apparent Kd [2]: 8.75 nM |
| ACAUGAGGAUCACCCAUGUUUGACUGGGCUUGCUCUCGCCGUAGAAGGUUUCAUUAAGUAGAGGAAAAGGAUAUACACUGGGCC | 12.2 nM | 10.7 nM | – |
| GCUGACCAGGAGAAGGGAUACGGUCUCCUUGUGGAAAUGAACAUGAGGAUCACCCAUGUAUUAGAUCAGGAUAUCCAAUGGAGG | 13.4 nM | 14.4 nM | – |
| GACAUGAGGAUCACCCAUGUGAAAUUCAUGGCGAUAACAUCUGAGGAUAUGUGCAGCCGAGGAAGACAGAAGGCAGAAACACAA | 117 nM | 119 nM | – |
| CGGGCCAUCUAAGGAUAUUUGCCGGCCCGAAGACAUGAGGAUCACCCAUGUGUGAACGGAUGUCGAAAGAAGGUAGACCUGGUC | – | – | apparent Kd [1]: 300 nM; apparent Kd [2]: 206 nM |
| GGAUGUAGACAGGAUAUUGCCAUUCCAAUGCGCCAAGAAGGGUCUACAUGAGGAUCACCCAUGUAAAGAAUAGG | 207 nM | 106 nM | – |
| UCAUGGUCAGGAUAUACGAUUAGACAUGGCUUCGAUAAGUCGUAGAAGGGACAUGAGGAUCACCCAUGUAGCAA | 109 nM | 33.5 nM | – |
| UAGCAAUUACAUGAGGAUCACCCAUGUCUAUCGCAGAACAAGCAGGAUAUAGUGACACGACUCCGCUAGAAGGGCUCCUCUGUU | – | – | apparent Kd [1]: 62.4 nM; apparent Kd [2]: 55.3 nM |
| AACAUGAGGAUCACCCAUGUUUCAGAUCCUCUCUGGUUCAAGUAGGAUAUGUGUGAUACGGAAGUACAGAAGGACUCCGGAGCA | 38.4 nM | 29.5 nM | – |
| AACCGACAUGAGGAUCACCCAUGUGAGGAUAUGUUCGAGCUGGCAGGACCACCCUGGGACAGAAGGCACGUGAA | 11.2 nM | 17.7 nM | – |
| UAACCACAUGAGGAUCACCCAUGUCCCACAUUCGCAGGAUAUGGGUCACUGAGGUCACUACCAGAAGGGCGGAUGC | – | – | apparent Kd [1]: 467 nM; apparent Kd [2]: 178 nM |
| GUUCGUAGGUAGGAUAUAAGAGCUGUACUCUUCUUAGAAGGACCCACAUGAGGAUCACCCAUGUUUUGGGCGUG | 10.3 nM | 35.5 nM | – |
| GAAUCAUGACAGAAGGCACGGAAUACCCGGCUGUGAGGAUAUGUUUGAAAACAGACAUGAGGAUCACCCAUGUCCGAAGUGUCU | 301 nM | 555 nM | – |
| GACCACAUGAGGAUCACCCAUGUCUUGGUCCGAGGACCGGUACGGCCGCCACUCGAGAGCCGUACAAAUAAACGGAGUGCCAUCA | – | – | apparent Kd [5]: 15.9 nM; apparent Kd [6]: 13.5 nM |
| CGCUGCCGAAGAGGAUAUCCCACGACCCAAACUGGAGAAGGCUUUAGGUUUUGCCGACAUGAGGAUCACCCAUGUGUCAGUGCA | 13.1 nM | 11.4 nM | – |
| AAGUGCAGCCGAGGAUAUAUCCACACGCCAGUACCCUCUCACAUGAGGAUCACCCAUGUUACCGGAUAGAAGGCGGUUUAUUAU | 31.7 nM | 58.5 nM | – |
| GUCUCCUGAGAGAAGGCUCGCUCCGAGGAAUAGAGAGGAUAUCUACAUGAGGAUCACCCAUGUUGCCGAGGGAAAUGCACGGGU | 68.9 nM | 90.5 nM | – |
| UAACCAAAUGGAUGACCACAUGAGGAUCACCCAUGUCGGCAACAGGAUAUUAUCAGAUGGGCUAAUAAGAAGGGUUACUCAGCC | 14.9 nM | 13.2 nM | – |
| AACAUGAGGAUCACCCAUGUCGGGUAUAGGAAUGUGUGUCUGCAGGAUAUGCCUUGCAUUGCAUAGCAGAAGGGCACGGCUCAG | 125 nM | 64.2 nM | – |
| CAAAACAUGAGGAUCACCCAUGUAGAUACGUGAAAAUUAUGGGAGGAUAUACAAUAGGACUGUAUGAAGAAGGCCCGAAAGCCA | – | – | apparent Kd [1]: 20 nM; apparent Kd [2]: 18.5 nM |
| GCUGCACAUUCGGCCGCCACUGCUGUUACAGGAAGCUAUAGCUCACAUGAGGAUCACCCAUGUCCCAGGACCGGGAAAGUAUGGA | – | – | apparent Kd [5]: 72.9 nM; apparent Kd [6]: 65.9 nM |
| ACUACGCUAGGAUAUACGAGGAGUGCAUGGAAGCGUUUGACACAUGAGGAUCACCCAUGUAGAAGGAGCUGCAA | 7.75 nM | 16.1 nM | – |
| GGAUCACAUGAGGAUCACCCAUGUAAAGACGAUACAGGAUAUGACAGAACACGCAUCGUUUCAGAAGGGUAUAGUG | – | – | apparent Kd [1]: 66.9 nM; apparent Kd [2]: 47.6 nM |
| ACAAAGACAGGAUAUACAAAUUACAACUAAUCAAGGAAAAGACAUGAGGAUCACCCAUGUAGAAGGGUCAAUAA | 26.9 nM | 20.5 nM | – |
| AAGCUACAUGAGGAUCACCCAUGUCUCACGUCACUAGGAUAUCUGAAGGUGACGAAGUUCAGAGAAGGAGUGCAUC | – | – | apparent Kd [1]: 97.2 nM; apparent Kd [2]: 83.2 nM |
| CAGAACAACGAAGGAUAUGCGAAACAUGAGGAUCACCCAUGUGUGGUUUUACUCAAACACCUGUCGCAGAAGGUCGCGUAACGA | 37.9 nM | 31.1 nM | – |
